Results published in ChEMBL document CHEMBL1128357, “Synthesis and biological properties of water-soluble p-boronophenylalanine derivatives. Relationship between water solubility, cytotoxicity, and cellular uptake” (J Med Chem, 1995).
Converted amounts (≈) assume the structure as drawn.

Experiments:
B16 = assay: Cytotoxicity of compound towards B-16 melanoma cells, expressed as survival ratio of cells; type: functional, Mus musculus
TIG-1-20 = assay: Cytotoxicity of compound towards TIG-1-20 hybrobrast cells, expressed as survival ratio of cells; type: functional, Homo sapiens
[1] = Solubility in water at room temperature; type: physicochemical; conditions: read-out: S
Procedure, shortened: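 Excess boron compound was dissolved, and the undissolved material was removed by membrane filtration. Boron concentration of the saturated solution was measured by ICP-AES. Three replicates, mean ± SE.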

Row | Structure (SMILES) | Survival ratio (B16) | Survival ratio (TIG-1-20) | solubility [1]
1 | NC(Cc1ccc(B(O)O)cc1)C(=O)O (configuration not stated) | 20% | 20% | 7.7 mM (≈ 1.61 mg/mL)
2 | NC(Cc1ccc(B(O)O)cc1)C(=O)NC(COC(CO)CO)COC(CO)CO (configuration not stated) | 62% | 73% | 1200 mM (≈ 516 mg/mL)
3 | NC(Cc1ccc(B(O)O)cc1)C(=O)NC(CO)CO (configuration not stated) | 60% | 71% | 660 mM (≈ 186 mg/mL)
4 | NC(Cc1ccc(B(O)O)cc1)C(=O)NCCO (configuration not stated) | 60% | 66% | 600 mM (≈ 151 mg/mL)
